Screens: PubChem BioAssay, several laboratories
KCC2 mod – modulators of human KCC2 chloride dependent transport; B-score of Tl+ flux slope (higher = more flux/activation; lower = inhibition) at 10 µM; AID 1456; 190,000 compounds, 2.2% hits; KCC2 cells, thallium flux FluoZin-2 fluorescence; Q9H2X9;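 active means thallium flux slope and its plate-corrected score both differing from the plate sample mean at a set confidence after two filtering rounds, in either direction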;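 further: slope of fluorescence scaled to starting intensity during 10 to 20 s after thallium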
ABCB6 inh MLPCN – blocks the human ABCB6 transporter. Q9NP58. K562-ABCB6 porphyrin accumulation, flow cytometry, 1 h; active compounds read low. fluorescence ratio to DMSO, % at 10 µM. 360,000 compounds, 0.19% hits. AID 602162;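 active means fluorescence ratio to DMSO below 75%, the collection mean minus 3 SD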;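 further: signal is porphyrin accumulated inside mitochondria; 100% equals median channel fluorescence of DMSO control wells; lower ratio means ABCB6 inhibition with less porphyrin fluorescence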
V-ATPase pHluor – yeast V-ATPase proton transport regulation by pHLuorin; S. cerevisiae, pHLuorin cytosolic pH fluorescence; response, % at 10 µM; 350,000 compounds, 0.37% hits; in the data active means response mostly above about 7.3%, no sharp cut-off; inactive means mostly below about 5.4%; further: actives read high
Dynein transport – dynein cargo transport inhibition | 220,000 compounds, 0.47% hits | 3617.4 mouse cells, GR-EGFP nuclear translocation imaging; test concentration mostly 20 µM; stimulated with dexamethasone, 1 µM; active compounds read low | AID 1381 | z-score, hits read low;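 active means plate z-score of nuclear minus cytoplasmic receptor signal below a set negative limit, without overly bright fluorescence or cell loss, cut at about -3.5 in these data, passing the limit was not always enough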;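 further: z-score of nuclear minus cytoplasmic ring GR-EGFP intensity difference per well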
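Buffer or medium: tet-free, stripped-serum medium; Also added: dexamethasone, 1.0 µM final; Technique: high-content fluorescence imaging after fixation; Times: 48 h induction, 1 h compound, 30 min dex at 37 °C; Read-out: per-cell GR-EGFP intensity, nucleus versus surrounding cytoplasmic ring, well-averaged.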
p-CIP stab down – compounds decreasing mouse p/CIP protein stability; AID 1984; decrease of EGFP signal, % at 10 µM; Q05BA5; F442A p/CIP-EGFP cells, EGFP fluorescence, 16 h; 290,000 compounds, 0.01% hits;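 active means EGFP signal decrease of at least 30% at 10 µM or well 3 SD below plate mean, unless failing retest; inactive means the rest, including hits failing retest or dose response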
Target sequence (Q05BA5 1-1403): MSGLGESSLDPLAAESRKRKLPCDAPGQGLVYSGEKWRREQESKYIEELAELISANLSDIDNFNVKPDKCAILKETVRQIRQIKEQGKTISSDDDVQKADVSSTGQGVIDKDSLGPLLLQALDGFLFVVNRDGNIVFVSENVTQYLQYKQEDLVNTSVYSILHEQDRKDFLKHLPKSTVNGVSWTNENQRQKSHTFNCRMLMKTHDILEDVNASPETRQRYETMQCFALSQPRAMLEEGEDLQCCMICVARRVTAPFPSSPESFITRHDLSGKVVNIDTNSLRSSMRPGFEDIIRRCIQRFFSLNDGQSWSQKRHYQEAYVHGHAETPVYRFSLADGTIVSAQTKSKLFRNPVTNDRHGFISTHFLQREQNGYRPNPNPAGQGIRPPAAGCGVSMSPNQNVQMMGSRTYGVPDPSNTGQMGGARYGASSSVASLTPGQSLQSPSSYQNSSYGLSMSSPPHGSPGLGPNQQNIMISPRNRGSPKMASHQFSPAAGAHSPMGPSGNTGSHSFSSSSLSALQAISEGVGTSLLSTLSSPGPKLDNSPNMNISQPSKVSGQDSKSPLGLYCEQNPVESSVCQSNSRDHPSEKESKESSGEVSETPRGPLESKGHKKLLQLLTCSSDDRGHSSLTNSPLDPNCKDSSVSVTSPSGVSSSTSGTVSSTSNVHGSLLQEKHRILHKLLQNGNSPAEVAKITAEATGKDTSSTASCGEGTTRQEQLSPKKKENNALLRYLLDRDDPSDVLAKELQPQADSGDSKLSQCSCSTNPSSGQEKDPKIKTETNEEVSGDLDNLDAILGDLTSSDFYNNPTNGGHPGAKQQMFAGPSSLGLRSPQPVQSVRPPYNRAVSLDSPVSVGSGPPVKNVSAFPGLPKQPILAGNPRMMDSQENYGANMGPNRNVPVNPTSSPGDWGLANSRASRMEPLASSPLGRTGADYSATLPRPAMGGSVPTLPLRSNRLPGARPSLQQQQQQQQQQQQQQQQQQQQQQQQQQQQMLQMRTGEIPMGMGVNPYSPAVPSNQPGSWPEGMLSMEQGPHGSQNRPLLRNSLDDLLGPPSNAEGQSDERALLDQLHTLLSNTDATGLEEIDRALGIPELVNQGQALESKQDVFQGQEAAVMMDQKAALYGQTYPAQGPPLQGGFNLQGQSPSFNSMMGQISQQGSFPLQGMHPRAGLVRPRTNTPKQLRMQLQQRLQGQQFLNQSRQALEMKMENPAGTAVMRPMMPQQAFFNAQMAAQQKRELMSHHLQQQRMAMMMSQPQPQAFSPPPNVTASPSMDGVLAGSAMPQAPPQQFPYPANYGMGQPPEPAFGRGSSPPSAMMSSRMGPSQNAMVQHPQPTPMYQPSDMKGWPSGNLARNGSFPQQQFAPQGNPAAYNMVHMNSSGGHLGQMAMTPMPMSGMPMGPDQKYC
VATPase regulator – regulators of yeast V-ATPase proton transport | response, % at 10 µM | S. cerevisiae pHLuorin cytosolic pH | AID 602197 | shares compounds with V-ATPase pHluor | 980 compounds, 2% hits; in the data active means response above about 24%;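 further: plate controls were vehicle wells for no effect and positive control wells for full effect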
Starred values were filed as active, the others as inactive; / = no result given; ! = a repeat was not active. Only a selection was taken, and hits are over-represented in it overall.

SMILES | KCC2 mod | ABCB6 inh MLPCN | V-ATPase pHluor | Dynein transport | p-CIP stab down | VATPase regulator
COCCn1c(=S)[nH]c2cc(C(=O)N3CCN(c4ccccc4OC)CC3)ccc2c1=O | / | 88.0 | 2.6 | 0.0846 | -13.2 | /
O=C(Nc1ccccc1)c1ccccc1NS(=O)(=O)c1ccc(Cl)s1 | / | 99.0 | -1.9 | -0.146 | -13.4 | /
Cc1cc(C)n2nc(SCC(=O)NC(=O)c3ccccc3Cl)nc2n1 | / | 95.0 | 9.8* | / | / | 0.9
CCOc1cc(/C=N/O)ccc1OCc1ccc([N+](=O)[O-])cc1 | -1.6 | 93.0 | -1.7 | -0.689 | 0.6 | /
CCOc1ccccc1NC(=O)NNC(=O)c1ccc2ccccc2c1 | / | 96.0 | 12.9* | / | 1.4 | 2.1
Cc1ccc(S(=O)(=O)N2CCN(c3ccccc3)CC2)cc1C(N)=O | 0.0725 | 90.0 | 9.8* | -0.257 | -5.2 | -1.1
C=CCn1c(SCC(=O)Nc2cc(C)ccc2OC)nnc1-c1ccco1 | -2.67 | 99.0 | 10.8* | -0.0861 | 3.2 | 0.2
COc1ccc(CCNc2oc(Cc3cccc4ccccc34)nc2C#N)cc1OC | -2.92 | 105.0 | 0.7 | 0.237 | -12.1 | /
OC(c1ccccc1)(c1nc(-c2cc3ccccc3o2)cs1)C(F)(F)F (stereo not given) | / | 102.0 | / | / | / | /
CC(=O)Nc1cccc(NC(=O)COC(=O)CO/N=C(\C)c2ccc3c(c2)OCO3)c1 | / | 102.0 | -3.7 | / | -4.8 | /
COc1cc2c(cc1OC)CN(CCC(C)c1ccc(Cl)cc1)CC2 (stereo not given) | / | 94.0 | 13.5* | / | / | 1.7
CC1(C(=O)NS(=O)(=O)C2CC2)CCCN(C(=O)Cc2ccc3ccccc3c2)C1 (stereo not given) | / | 103.0 | / | / | / | /
CN(C)N1C(=O)CC(N2CCCC2)C1=O (stereo not given) | -0.0346 | 98.0 | 10.9* | 0.0305 | -19.5 | 1.8
O=C(N/N=C/c1ccc(O)cc1O)c1ccncc1 | / | 99.0 | 6.8* | / | -3.7 | -2.1
O=C(Nc1cccc2ccccc12)OCc1ccccc1 | / | 99.0 | -1.1 | / | / | /
CCC(C)(C)C1CCC2(CC1)NC(=O)N(CC(=O)N(C)Cc1ccc3c(c1)OCCO3)C2=O (stereo not given) | / | 97.0 | 4.1 | / | / | /
Nc1ccc(Sc2ccc([N+](=O)[O-])cc2)cc1 | 0.00264 | 99.0 | 0.6 | -0.451 | 2.8 | /
COC1=C(Nc2ccccc2OC)C(=O)c2ccccc2C1=O | -0.866 | 93.0 | -6.5 | 0.437 | -12.0 | /
O=C(NCc1ccco1)C(=O)NCC(c1ccco1)N1CCOCC1 (stereo not given) | -1.02 | 99.0 | 18.5* | 0.863 | -6.8 | -3.9
COc1cc(C2NC(=O)NC(C)=C2C(=O)OCc2ccc(C)cc2)cc(OC)c1O (stereo not given) | 0.0357 | 101.0 | 9.5* | 0.81 | -6.5 | 1.4
CC(Oc1cc(F)ccc1[N+](=O)[O-])C(=O)Nc1ccc(S(=O)(=O)N2CCCC2)cc1 (stereo not given) | 0.869 | 94.0 | 14.9* | 0.512 | -9.6 | -3.3
COc1ccc(C2=C(CC(=O)O)C(=O)CC2)cc1 | 0.3 | 97.0 | -0.5 | 0.947 | -6.8 | /
CCOC(=O)C1=C(C)NC(C)=C(C(=O)OCC)C1C(=O)OCC(=O)N1CCc2ccccc2C1 | -0.0967 | 96.0 | 11.6* | -0.413 | 3.1 | -2.1
CN(Cc1nc(C(c2ccccc2)c2ccccc2)no1)CC1COCCO1 (stereo not given) | 0.101 | 95.0 | 10.8* | 1.4 | -16.8 | -5.3
CCOC(=O)C1C(C(=O)OC)=C(c2ccc(OC)cc2)c2ccc(OC)cc2N1S(=O)(=O)C(F)(F)F (stereo not given) | / | 94.0 | 8.0* | / | / | 3.5
SMILES | KCC2 mod | ABCB6 inh MLPCN | V-ATPase pHluor | Dynein transport | p-CIP stab down | VATPase regulator
CCc1ccccc1N(C)S(=O)(=O)c1ccc2[nH]cc(C(=O)N3CCc4ccccc43)c(=O)c2c1 | -2.21 | 97.0 | 21.6* | 0.371 | 11.2 | 8.4
CCN1C(=O)CC(N2CCOCC2)C1=O (stereo not given) | 0.106 | 95.0 | -0.3 | 0.15 | -1.2 | /
O=C(Nc1ccc(F)cc1F)c1ccc2c(=O)n3c(nc2c1)CCC3 | / | 87.0 | -0.9 | / | / | /
CC1CCC(C(C)C)C(NC(=O)c2ccncc2)C1 (stereo not given) | / | 93.0 | / | / | / | /
COc1ccc(OC)c(CNC(=O)C2CCN(S(=O)(=O)N3CCCC3)CC2)c1 | -0.604 | 85.0 | -3.9 | -0.678 | -5.7 | /
CC(C)COc1cccc(C(=O)NC(=S)Nc2cccc(NC(=O)c3ccccc3Cl)c2)c1 | -0.124 | 100.0 | 2.2 | 0.245 | -6.4 | /
CN(CC(=O)Nc1ccc(F)cc1[N+](=O)[O-])Cc1ccccc1 | -2.17 | 97.0 | 7.9* | -0.147 | 10.8 | -0.4
Cc1c(NC(=O)c2cccc(NC(=O)COc3ccccc3C#N)c2)c(=O)n(-c2ccccc2)n1C | / | 104.0 | 14.6* | / | / | -0.5
Cc1nn(CC#N)c(=O)n1-c1ccc(C(C)C)cc1 | 0.158 | 92.0 | -2.5 | 0.907 | -2.4 | /
CC(NC(=O)COC(=O)/C=C/c1cccc(C(F)(F)F)c1)c1ccccc1 (stereo not given) | -0.443 | 98.0 | 21.4* | -0.657 | 2.2 | -2.8
CCOc1ccc(NC(=O)/C(C#N)=C/c2cn(CC(=O)O)c3ccccc23)cc1 | / | 101.0 | 7.1* | / | -8.1 | -1.5
COCOCCn1cc(CN2CCS(=O)(=O)N(Cc3ccc(-c4ccc(OC)nc4)cc3)C(C)C2=O)nn1 (stereo not given) | / | 95.0 | 7.8* | / | / | -2.3
O=C(CCSc1ccc(Cl)cc1)NC1CCCCC1 | / | 97.0 | 12.7* | 0.456 | -11.8 | -0.8
O=C(/C=C/c1cccc(F)c1)Nc1cc(S(=O)(=O)N2CCOCC2)ccc1N1CCCC1 | 0.0416 | 103.0 | 6.5* | 0.847 | -5.0 | 1.8
COC(=O)c1ccc(CNC(=O)CN2C(=O)NC(Cc3ccccc3)(c3ccccc3)C2=O)cc1 (stereo not given) | / | 95.0 | -0.2 | / | / | /
COc1ccc(C2=NS(=O)(=O)N(C)C(C(=O)NC3CCCCC3)=C2)cc1 | / | 101.0 | 11.4* | / | -2.3 | -4.5
O=C1OCCC1Sc1nnc(-c2ccccc2)o1 (stereo not given) | 0.346 | 96.0 | -1.0 | 2.8 | -3.1 | -2.5
Cc1nc2ccccc2n1CC(=O)OCC(=O)NCc1ccccc1 | 0.22 | 96.0 | -1.2 | -0.127 | -10.8 | /
O=C(Nc1ccc(F)cc1Cl)c1ccc2c(=O)n3c(nc2c1)CCC3 | / | 99.0 | 11.0* | / | / | 0.5
CC(C)(C)OC(=O)N[C@@H](Cc1ccccc1)C(=O)N[C@@H](CO)[C@H](O)[C@@H]1C[C@@H]1C(=O)NC1CC1 | / | 98.0 | 11.2* | / | -0.1 | -1.2
Cc1[nH]c2ccccc2c1C(=O)CSc1ncn[nH]1 | 0.507 | 87.0 | -138.7 | -0.401 | -11.3 | /
O=C(NC(=S)NCC1CCCO1)c1ccco1 (stereo not given) | 1.77 | 97.0 | -2.2 | 0.152 | 2.9 | /
Nc1ccc(S(=O)(=O)Nc2nccs2)cc1N=Nc1ccccc1[N+](=O)[O-] | / | 94.0 | 0.4 | / | / | /
CCOC(=O)Cc1csc(NC(=O)COc2ccccc2)n1 | 0.387 | 100.0 | 11.3* | -0.708 | 11.0 | 0.5
COc1ccc(S(=O)(=O)N2CCCCCC2)cc1C(=O)N1CCN(c2ccc(F)cc2)CC1 | / | 97.0 | -6.0 | / | / | /
c1ccc(SC23CCCCN(CCC2)C32OCCO2)cc1 (stereo not given) | / | 95.0 | / | / | / | /
O=C(CSc1ccccc1F)NCC1(N2CCCCC2)CCCCC1 | / | 95.0 | 4.0 | / | / | /
